The nature of data set [1]: folding enthalpy; higher = less favourable; fluorescence melt of hairpins on a sequencing array, two-state fit. The settings on record: sodium 0.088 M. The essentials: (§1)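 Melting temperature and folding enthalpy were obtained by bootstrapped two-state fitting. Fits used Cy3 fluorescence of library hairpins with annealed Cy3 and quencher oligos on a sequenced MiSeq flow cell, imaged in 50 mM Na-HEPES pH 8.0, 25 mM NaCl in 2.5 °C steps up to 60 °C and normalised to pre-quench Cy3 and control constructs. Four replicates were combined by inverse-variance weighting, and fitted temperatures were raised by 9.35 °C to match UV melts.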

Data set [2] is described as follows: melting temperature; fluorescence melt of hairpins on a sequencing array, two-state fit, raised by 9.35 °C to match UV melts. The settings on record: sodium 0.088 M. In outline: as §1

On to GACCGAGAAATCGGTC ((((((....)))))), for which the folding enthalpy in data set [1] is -34.4 kcal/mol. In addition, the Tm in data set [2] was 59.6 °C.
As to GACCGCGAAAGCGCGTC ((((((....))).))), the folding enthalpy in data set [1] is -21 kcal/mol. Further, the Tm in data set [2] turned out to be 63.1 °C.
For the sequence GACCGCGAAAGCGTCGTC ((((((....)))..))), the folding enthalpy in data set [1] is -13.5 kcal/mol. Also, the Tm in data set [2] was 53.1 °C.
Regarding GACCGCGGAAACGCGGCC (.(((((....))))).), in data set [1], the folding enthalpy was -10.1 kcal/mol. Further, in data set [2], the Tm was found to be 52.5 °C.
Regarding GACCGGCGAAAGCCAGTC (((.(((....))).))), the folding enthalpy in data set [1] is -20.2 kcal/mol. For the same sequence, in data set [2], the Tm came out at 50.7 °C.
On the same counts, the results for GACCGGGGAAACCCGACC (..((((....))))..) are -11.4 kcal/mol and 30 °C.
Regarding GACCGTCCGAAAGGAGTC (((..(((....)))))), the folding enthalpy in data set [1] was -11.8 kcal/mol. The Tm in data set [2] came to 28.6 °C.
Take GACCGTGGAAACACGGCC (.(((((....))))).): in data set [1], the folding enthalpy is -13.2 kcal/mol. Besides, the Tm in data set [2] stood at 50.9 °C.
On to GACCTACGAAAGTATGTC (((.(((....))).))), for which, in data set [1], the folding enthalpy is -33.4 kcal/mol. Moreover, the Tm in data set [2] is 41 °C.
With GACCTAGGAAACCAGGTC (((((.(....).))))), in data set [1], the folding enthalpy was -35.3 kcal/mol. Further, the Tm in data set [2] was 45 °C.
The matching figures for GACCTAGGAAACTAGGTC (((((((....))))))): -42 kcal/mol and 60.5 °C.
On to GACCTGAAAAGGTC (((((....))))), for which the folding enthalpy in data set [1] is -27.9 kcal/mol. In addition, the Tm in data set [2] was determined as 59 °C.
In the case of GACCTGCGAAAGCAGTC (((.(((....)))))), the folding enthalpy in data set [1] is -12.2 kcal/mol. The Tm in data set [2] was found to be 48.5 °C.
Turning to GACCTGCGAAAGCATGTC (((.(((....))).))), in data set [1], the folding enthalpy was -28.4 kcal/mol. Moreover, the Tm in data set [2] is 49.9 °C.
On the same counts, the results for GACCTGGGAAACCAAGTC (((.(((....))).))) are -29.7 kcal/mol and 33.4 °C.
As for GACGAACGAAAGTTTGTC (((.(((....))).))), in data set [1], the folding enthalpy was -43.7 kcal/mol. In addition, the Tm in data set [2] came out at 54.2 °C.
As for GACGAAGGAAACCTCGTC (((((.(....).))))), the folding enthalpy in data set [1] was -33 kcal/mol. Also, the Tm in data set [2] is 46 °C.
On the same counts, the results for GACGACGAAAGTCACGTC ((((((....)))..))) are -19.6 kcal/mol and 41.1 °C.
GACGACGAAAGTCAGGTC ((((((....)))..))): in data set [1], the folding enthalpy is -19.9 kcal/mol. Further, the Tm in data set [2] was found to be 44.3 °C.
For GACGACGAAAGTCGTGTC ((((((....)))..))), the folding enthalpy in data set [1] was -10.5 kcal/mol. In addition, in data set [2], the Tm came to 59.9 °C.
As for GACGACGGAAACACCGTC ((((..(....)..)))), the folding enthalpy in data set [1] was -13.2 kcal/mol. In addition, the Tm in data set [2] was found to be 38.2 °C.
Regarding GACGACGGAAACATCGTC (((((.(....).))))), in data set [1], the folding enthalpy was -34.2 kcal/mol. In data set [2], the Tm was determined as 45.7 °C.
As to GACGATGGAAACATCGTC (((((((....))))))), the folding enthalpy in data set [1] was -41.7 kcal/mol. Also, the Tm in data set [2] was determined as 67.9 °C.
The matching figures for GACGCAACGAAAGTTGTC (((..(((....)))))): -10 kcal/mol and 34.1 °C.
For the sequence GACGCACGAAAGTGTGTC (((.(((....))).))), in data set [1], the folding enthalpy was -45.6 kcal/mol. In data set [2], the Tm stood at 61.8 °C.
In the case of GACGCAGAAATGCGTC ((((((....)))))), the folding enthalpy in data set [1] was -35.9 kcal/mol. Also, the Tm in data set [2] is 68.5 °C.
On the same counts, the results for GACGCAGGAAACTGTGTC (((.(((....))).))) are -39.8 kcal/mol and 52.5 °C.
Take GACGCCCCGAAAGGGGTC (((..(((....)))))): in data set [1], the folding enthalpy is -7.73 kcal/mol. Moreover, the Tm in data set [2] is 40.2 °C.
On to GACGCCGAAAGGCATGTC ((((((....)))..))), for which the folding enthalpy in data set [1] was -15.2 kcal/mol. The Tm in data set [2] was 43.3 °C.
The matching figures for GACGCCGAAAGGCCAGTC ((((((....)))..))): -15 kcal/mol and 40.7 °C.

These data come from the array DNA melting data of Ke et al. (doi:10.1101/2024.01.08.574731).
